Measured values published in ChEMBL document CHEMBL4196069 (Eur J Med Chem, 2018).

Legend:
[1] = tested on: HL-60; test: Antiproliferative activity against human HL60 cells after 72 hrs by MTT assay; type: functional, cell-based; conditions: HL-60, 72 h
Outline: (§1)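 Cells pre-incubated 24 h at 37 °C in humidified 5% CO2, then exposed to compounds for 72 h. MTT (5 mg/mL) was added for 4 h, formazan was dissolved in DMSO, and OD was read at 570 nm. Vehicle control was 0.1% DMSO. IC50 was calculated from inhibition ratios as the mean ± SD of three independent experiments.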

[2] = tested on: PC-3; test: Antiproliferative activity against human PC3 cells after 72 hrs by MTT assay; type: functional, cell-based; conditions: PC-3, 72 h; outline: as §1
[3] = tested on: Bel-7402; test: Antiproliferative activity against human Bel7402 cells after 72 hrs by MTT assay; type: functional, cell-based; conditions: Bel-7402, 72 h; outline: as §1
[4] = tested on: Bel7402/5-FU; test: Antiproliferative activity against human Bel7402/5-FU cells after 72 hrs by MTT assay; type: functional, cell-based; outline: as §1
[5] = tested on: L02; test: Antiproliferative activity against human LO2 cells after 72 hrs by MTT assay; type: cell-based; conditions: L02, 72 h; outline: as §1
[6] = Selectivity index, ratio of IC50 for human LO2 cells to IC50 for human Bel7402 cells; type: toxicity; conditions: LO2 cells versus Bel7402 cells, read-out: Ratio IC50
Outline: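 Selectivity index = IC50(L-O2)/IC50(Bel-7402), both IC50s from the 72 h MTT assay (mean of three independent experiments).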

| SMILES | IC50 [1] | IC50 [2] | IC50 [3] | IC50 [4] | IC50 [5] | selectivity ratio [6] |
| --- | --- | --- | --- | --- | --- | --- |
| C[C@H]1CCC/C=C/[C@@H]2C[C@H](O)C[C@H]2[C@H](OC(=O)CCCc2ccc(N(CCCl)CCCl)cc2)/C=C/C(=O)O1 | 12.6 µM | 1.37 µM | 1.93 µM | 8.35 µM | 29.6 µM | 15.3 |
| COC(=O)[C@H](Cc1ccc(N(CCCl)CCCl)cc1)NC(=O)CCC(=O)O[C@@H]1/C=C/C(=O)O[C@@H](C)CCC/C=C/[C@@H]2C[C@H](O)C[C@H]21 | 1.52 µM | 14.5 µM | 1.37 µM | 4.6 µM | 5.16 µM | 3.8 |
| COC(=O)[C@H](Cc1ccc(N(CCCl)CCCl)cc1)NC(=O)CCC(=O)O[C@@H]1C[C@H]2[C@H](O)/C=C/C(=O)O[C@@H](C)CCC/C=C/[C@@H]2C1 | 14.4 µM | 17.6 µM | 1.49 µM | 3.05 µM | 4.57 µM | 3.1 |
| C[C@H]1CCC/C=C/[C@@H]2C[C@H](OC(=O)CCCc3ccc(N(CCCl)CCCl)cc3)C[C@H]2[C@H](O)/C=C/C(=O)O1 | 34.7 µM | 6.84 µM | 4.86 µM | 13.8 µM | 15.5 µM | 3.2 |
| C[C@H]1CCC/C=C/[C@@H]2C[C@H](O)C[C@H]2[C@H](O)/C=C/C(=O)O1 [BREFELDIN A] | 0.025 µM |  | 0.024 µM | 0.82 µM | < 0.001 µM |  |
| COC(=O)[C@H](Cc1ccc(N(CCCl)CCCl)cc1)NC(=O)CCC(=O)O[C@@H]1C[C@@H]2[C@H](/C=C/CCC[C@H](C)OC(=O)/C=C/[C@H]2OC(=O)CCC(=O)N[C@@H](Cc2ccc(N(CCCl)CCCl)cc2)C(=O)OC)C1 | 9.37 µM | 32.5 µM | 4.85 µM | 7.47 µM | 29.9 µM | 6.2 |
| O=C(O)CCCc1ccc(N(CCCl)CCCl)cc1 [CHLORAMBUCIL] | 11.6 µM | 40.4 µM | > 80 µM | > 80 µM | > 80 µM |  |
| C[C@H]1CCC/C=C/[C@@H]2C[C@H](OC(=O)c3ccc(N(CCCl)CCCl)cc3)C[C@H]2[C@H](O)/C=C/C(=O)O1 | 8.25 µM | 10.6 µM | 1.45 µM | 4.05 µM | 9.51 µM | 6.6 |
| COC(=O)[C@H](Cc1ccc(N(CCCl)CCCl)cc1)NC(=O)CCC(=O)O | 6.02 µM | > 80 µM | 23.9 µM | > 80 µM | 32.9 µM | 1.37 |
| C[C@H]1CCC/C=C/[C@@H]2C[C@H](OC(=O)c3ccc(N(CCCl)CCCl)cc3)C[C@H]2[C@H](OC(=O)c2ccc(N(CCCl)CCCl)cc2)/C=C/C(=O)O1 | 9.31 µM | 18.5 µM | 6.3 µM | 15.3 µM | 17.3 µM | 2.7 |
| C[C@H]1CCC/C=C/[C@@H]2C[C@H](OC(=O)CCCc3ccc(N(CCCl)CCCl)cc3)C[C@H]2[C@H](OC(=O)CCCc2ccc(N(CCCl)CCCl)cc2)/C=C/C(=O)O1 | 67.4 µM | 20.4 µM | 7.25 µM | 15.6 µM | 19.5 µM | 2.7 |
| O=c1[nH]cc(F)c(=O)[nH]1 [FLUOROURACIL] | 2.37 µM | 23.9 µM | 18.5 µM | > 80 µM |  |  |
